Screening data from PubChem BioAssay.
Rows were chosen to be rich in hits. Some 1.8% of all compounds tested hit in one or more screens of this group.
M4 ag: human M4 muscarinic receptor agonists, primary screen, CHO-K1 cells, Fluo-8 calcium fluorescence | Muscarinic acetylcholine receptor M4 (Homo sapiens), P08173 | CHO-K1 hM4/Gqi5; vehicle 0%, full acetylcholine response 100% | activation, % at 3 µM | 360,000 compounds, 0.14% hits | AID 624127, 2012;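 active = activation above the run mean over all test wells plus 3 SD, cut at about 32% in these data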;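 note: peak over basal fluorescence ratio per well then scaled between controls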
Target sequence (P08173 whole entry, looked up): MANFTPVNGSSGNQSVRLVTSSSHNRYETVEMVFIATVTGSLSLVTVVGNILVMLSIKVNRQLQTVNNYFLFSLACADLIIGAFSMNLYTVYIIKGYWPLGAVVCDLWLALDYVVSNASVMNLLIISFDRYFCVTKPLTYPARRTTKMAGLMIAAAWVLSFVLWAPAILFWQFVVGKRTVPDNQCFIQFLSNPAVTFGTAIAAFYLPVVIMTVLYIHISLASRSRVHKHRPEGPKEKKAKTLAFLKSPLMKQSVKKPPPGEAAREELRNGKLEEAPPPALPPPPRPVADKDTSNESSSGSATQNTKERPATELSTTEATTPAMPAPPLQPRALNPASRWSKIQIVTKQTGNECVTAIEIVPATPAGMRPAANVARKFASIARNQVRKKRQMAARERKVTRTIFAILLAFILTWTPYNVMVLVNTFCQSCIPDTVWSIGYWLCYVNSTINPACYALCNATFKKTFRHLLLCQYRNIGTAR
M4 PAM: human M4 muscarinic receptor positive allosteric modulators, primary screen, CHO-K1 cells, Fluo-8 calcium fluorescence. Muscarinic acetylcholine receptor M4 (Homo sapiens), P08173. CHO-K1 hM4/Gqi5, ACh EC20; 0% = ACh EC20, 100% = maximal ACh. activation, % at 3 µM. 360,000 compounds, 0.4% hits. AID 624126, 2012;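 active = activation above its plate's cutoff, the mean activation of sample wells plus 3 SD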
CHRM5 antagonist: human M5 muscarinic receptor antagonists, primary screen, CHO cells, Fluo-8 calcium fluorescence | Muscarinic acetylcholine receptor M5 (Homo sapiens), P08912 | CHO-hM5 cells, ACh EC80 | inhibition, % at 3 µM | 360,000 compounds, 0.59% hits | AID 624040, 2012;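 active = inhibition above a per-plate cutoff, the mean of that plate's test compounds plus 3 SD, cut at about 27% in these data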
M4 antag: human M4 muscarinic receptor antagonists, primary screen, CHO cells, Fluo-8 calcium fluorescence; 360,000 compounds, 0.73% hits; inhibition, % at 3 µM; CHO-hM4 cells, ACh EC80; AID 624125, 2012;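 active = inhibition above its plate's cutoff, the mean inhibition of sample wells plus 3 SD, cut at about 27% in these data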
CHRM5 agonist: human M5 muscarinic receptor agonists, primary screen, CHO-K1 cells, Fluo-8 calcium fluorescence; Muscarinic acetylcholine receptor M5 (Homo sapiens), P08912; CHO-K1 hM5 cells; 0% DMSO wells, 100% maximal acetylcholine response; activation, % at 3 µM; 360,000 compounds, 0.19% hits; AID 624037, 2012;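 active = activation above the run's mean over test compounds plus 3 SD, cut at about 23% in these data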;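 note: signal is peak over basal fluorescence ratio across the kinetic read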
M5 PAM: human M5 muscarinic receptor positive allosteric modulators, primary screen, CHO-K1 cells, Fluo-8 calcium fluorescence | AID 624038, 2012 | activation, % at 3 µM | Muscarinic acetylcholine receptor M5 (Homo sapiens), P08912 | 360,000 compounds, 0.3% hits | CHO-K1 hM5, ACh EC20 PAM; 0% = ACh EC20, 100% = ACh EC100;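 active = activation above the run cutoff, the mean activation of all test compounds plus 3 SD, cut at about 18% in these data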
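Assay system: CHO-K1 hM5 cells / Incubation: Fluo-8 loading 80 min at 37 °C plus 30 min room temperature / Technique: Fluo-8 calcium dye fluorescence, kinetic read / Repeats: single replicate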
A number is an active result; . = inactive; / = no result given.

SMILES | M4 ag | M4 PAM | CHRM5 antagonist | M4 antag | CHRM5 agonist | M5 PAM
CCCCc1nc2n[nH]c(N)c2c2c1CCCC2 | . | . | . | . | . | 22
CCOC(=O)c1c(NC(=S)N2CCN(C)CC2)sc2c1CCN(C(=O)OCC)C2 | . | 12 | . | . | . | .
COc1ccc(NC(=O)[C@H](C)NC(=O)[C@@H]2Cc3ccccc3CN2C(=O)OC(C)(C)C)cc1 | . | . | . | . | . | .
CC(=O)N(Cc1ccccc1)c1ccc(C(=O)O)cc1 | . | . | . | . | . | 25
COC(=O)c1sc2nc(C)c([N+](=O)[O-])c(C)c2c1N | . | 45.9 | . | . | . | .
COc1ccc(CNCC(O)(c2ccccc2)c2ccc(Cl)cc2)cc1 (stereo not given) | . | . | . | 28 | . | .
CN1CCN(S(=O)(=O)c2ccc(NC(=O)c3ccccc3Cl)cc2)CC1 | . | . | . | . | . | .
CC(=O)Nc1cccc(-c2csc(C(O)c3cccc(Cl)c3)n2)c1 (stereo not given) | . | . | . | . | . | .
O=C1CC(c2nc3ccccc3[nH]2)CN1c1ccccc1F (stereo not given) | . | . | . | 78 | . | .
O=C(Nc1ccccc1OC(F)F)c1ccc(F)cc1 | . | . | . | . | . | 24.2
O=C(O)c1ccc(CNCc2ccccc2Cl)cc1 | . | . | . | . | . | .
Cc1ccc(CN2C3CCCC2CC(NC(=O)c2ccc(F)cc2)C3)cc1 (stereo not given) | . | . | . | . | . | .
O=C(NCc1ccccc1)C(CCc1ccccc1)n1c(=O)c(-c2cc3ccccc3[nH]2)nc2ccccc21 (stereo not given) | . | . | . | . | . | .
CN(C)c1ccc(/C=C2\Oc3ccc(C#Cc4cccc(N)c4)cc3C2=O)cc1 | 96 | . | 33 | . | 67 | .
CCOC(=O)c1cnc2c(ccc3ccccc32)c1NCCN(C)C | . | . | . | . | . | .
COCc1nc2sc3c(c2c(=O)[nH]1)CCCC3 | . | . | . | . | . | .
CC1Cc2cc(C3(O)C(=O)c4ccccc4C3=O)ccc2N1 (stereo not given) | . | . | . | 31 | . | .
Cc1cc(Cl)ccc1NC(=S)NCc1ccc(S(N)(=O)=O)cc1 | . | . | . | . | . | .
Cc1c(Cl)cccc1NC(=O)CCN1CCC(C(N)=O)CC1 | . | . | . | . | . | .
CCOC(=O)C1CCN(C(=O)COC(=O)/C=C/c2ccccc2)CC1 | . | . | . | . | . | .
C=CC[C@@H](CC(=O)N(CCO)Cc1ccccc1)C(=O)N[C@H](COC(=O)[C@@H](CC=C)Cc1ccc(F)cc1)Cc1ccccc1 | . | . | . | 31 | . | .
COc1ccccc1OCCNC(=O)c1ccc(C(C)(C)C)cc1 | . | . | . | . | . | 20
COc1ccc(N(CC(=O)N/N=C/c2cc(Br)c(C)o2)S(=O)(=O)c2ccc(NC(C)=O)cc2)cc1 | . | . | . | . | . | .
CCOc1ccc(NS(=O)(=O)c2ccc(C(=O)NCCCN3CCCC3=O)cc2)cc1 | . | . | . | . | . | .
Cc1cccc(N2C(=O)CC(c3ccc(F)cc3)C3=C2COC3=O)c1 (stereo not given) | . | . | . | . | . | .
SMILES | M4 ag | M4 PAM | CHRM5 antagonist | M4 antag | CHRM5 agonist | M5 PAM
C#CCN1CCc2onc(-c3ccc(Br)cc3)c2C1=O | . | . | . | . | . | .
CCOc1ccccc1C(=O)NCC(=O)NNC(=O)c1cccs1 | . | . | . | . | . | .
COc1ccc(OCCCCn2c(CO)nc3ccccc32)cc1 | . | . | . | . | . | .
CC(CN1c2ccccc2Sc2ccccc21)N(C)C (stereo not given) | . | . | 99 | 99 | . | .
Cc1ccc(Sc2c([N+](=O)[O-])c(C)nn2C)cc1 | . | . | 28 | 63 | . | .
CN1CCN(NC(=O)Nc2cc(Cl)cc(Cl)c2)CC1 | . | . | 44 | . | . | .
O=C(OCCc1cc2ccccc2c(=O)o1)c1ccco1 | . | . | . | . | . | .
NC(=O)c1c(NC(=O)Cn2cnc([N+](=O)[O-])n2)sc2c1CCCC2 | . | . | . | 28 | . | .
CCOc1ccccc1-n1c(N)c(C(N)=O)sc1=S | . | . | . | . | . | 22.1
O=C(c1cccc(S(=O)(=O)N2CCOCC2)c1)N1CCC(Cc2ccccc2)CC1 | . | . | . | . | . | .
COc1c2ccc(OCC/C(C)=C/C(=O)C=C(C)C)cc2nc2occc12 | . | . | . | . | . | 20
CN1C(=O)S/C(=C\c2ccc(-n3cncn3)cc2)C1=O | . | . | . | . | . | 21.0
CCCCN(CC)C(=O)c1n[nH]c(=O)c2ccccc12 | . | . | . | . | . | 25
CCOC(=O)Cc1csc(N/N=C/c2ccccc2)n1 | . | 24 | . | . | . | .
CCn1cc(C(=O)NCCOC)c(=O)c2ccc(C)nc21 | . | . | . | . | . | .
CCn1c(NCc2ccccn2)nc2c1c(=O)n(C)c(=O)n2C | . | 40 | . | . | . | .
CCCC(O)(CCN1CCOCC1)c1ccc(Br)cc1 (stereo not given) | . | . | . | 43.8 | . | .
NC1=NC[C@@H](CC2CCCCC2)N1CCc1cc(C(F)(F)F)cc(C(F)(F)F)c1 | . | . | 45 | . | . | .
O=C(O)c1ccc(CNCc2cccc(Cl)c2Cl)cc1 | . | 28 | . | . | . | .
COc1ccc(N2C(=O)c3cccc4cccc(c34)C2=O)cc1 | . | . | . | . | . | .
Cc1cccc(C)c1C(O)c1ncc(-c2ccccc2Cl)[nH]1 (stereo not given) | . | . | . | . | . | .
